Reference: ChEMBL document CHEMBL4610063, “Mangiferin: A promising natural xanthone from Mangifera indica for the control of acyclovir - resistant herpes simplex virus 1 infection” (Bioorg Med Chem, 2020)
Activity calls are given as the source filed them. The calls are words filed in the database; no cut-off is given here.

Assays:
Assay type in all cases: functional, organism-based
Human alphaherpesvirus 1 [1] = test: Antiviral activity against ACV-sensitive Herpes simplex virus 1 KOS infected in female Balb/c mouse assessed as reduction in ulcerated lesion at 50 mg/g applied topically as cream formulation 5 times a day at 3 hrs interval for 10 days measured on day 3 to day 5 post infection; settings: strain KOS
How it was run: (§1)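 Balb/c mice (5 weeks, 22–27 g; six per group, sexes tested separately) had the right mid-flank depilated under i.p. anaesthesia and needle-scarified 24 h later. They were inoculated with 70 μL HSV-1 KOS (10^5 PFU/mL). From 4 h post-infection, O/W emulsion with 0.7% w/w mangiferin or ACV cream (50 mg/g) was applied topically 5 times daily for 10 days. Lesions were scored daily.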

Human alphaherpesvirus 1 [2] = test: Antiviral activity against ACV-sensitive Herpes simplex virus 1 KOS infected in male Balb/c mouse assessed as reduction in ulcerated lesion at 50 mg/g applied topically as cream formulation 5 times a day at 3 hrs interval for 10 days measured on day 2 post infection; settings: strain KOS; how it was run: as §1
Human alphaherpesvirus 1 [3] = test: Antiviral activity against ACV-sensitive Herpes simplex virus 1 KOS infected in male Balb/c mouse assessed as reduction in ulcerated lesion at 50 mg/g applied topically as cream formulation 5 times a day at 3 hrs interval for 10 days measured on day 7 post infection; settings: strain KOS; how it was run: as §1
Human alphaherpesvirus 1 [4] = test: Antiviral activity against ACV-resistant Herpes simplex virus 1 AR-29 infected in female Balb/c mouse assessed as reduction in skin lesion at 50 mg/g applied topically as cream formulation 5 times a day at 3 hrs interval for 10 days
How it was run: (§2)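 Balb/c mice, 5 weeks old, six per group. Right mid-flank depilated under i.p. anaesthesia, needle-scarified 24 h later and inoculated with 70 μL HSV-1 AR-29 (10^5 PFU/mL). Topical 0.7% w/w O/W emulsion or ACV cream (50 mg/g) starts 4 h post-infection, 5 times daily for 10 days. Lesions are scored daily.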

Human alphaherpesvirus 1 [5] = test: Antiviral activity against ACV-resistant Herpes simplex virus 1 AR-29 infected in female Balb/c mouse assessed as reduction in zosteriform lesion at 50 mg/g applied topically as cream formulation 5 times a day at 3 hrs interval for 10 days measured on day 7 post infection; how it was run: as §2
Human alphaherpesvirus 1 [6] = test: Antiviral activity against ACV-resistant Herpes simplex virus 1 AR-29 infected in male Balb/c mouse assessed as reduction in ulcerated lesion at 50 mg/g applied topically as cream formulation 5 times a day at 3 hrs interval for 10 days measured on day 5 post infection; how it was run: as §2
Human alphaherpesvirus 1 [7] = test: Antiviral activity against ACV-resistant Herpes simplex virus 1 AR-29 infected in male Balb/c mouse assessed as reduction in zosteriform lesion at 50 mg/g applied topically as cream formulation 5 times a day at 3 hrs interval for 10 days measured on day 5 post infection; how it was run: as §2

## Nc1nc2c(ncn2COCCO)c(=O)[nH]1
Human alphaherpesvirus 1 [1]
  Activity: inactive
Human alphaherpesvirus 1 [2]
  Activity: inactive
Human alphaherpesvirus 1 [3]
  Activity: Active
Human alphaherpesvirus 1 [4]
  Activity: inactive
Human alphaherpesvirus 1 [5]
  Activity: Active
Human alphaherpesvirus 1 [6]
  Activity: inactive
Human alphaherpesvirus 1 [7]
  Activity: inactive
